This note sets out measurements from paper PMC10785664 (ACS Omega, 2023).

What is called viability is a per cent measure of how many cells are alive, often set against a control.

The subject of this test is A549 cells. Briefly: MTT cell viability, antiproliferative action on A549 cells. Format: cell-based. Particulars: Homo sapiens, A549, 72 h, read-out: % cell viability. The essentials:
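A549 cells in DMEM with 10% FBS and 1% penicillin-streptomycin (37 °C, 5% CO₂) were grown to 90% confluence, seeded at 2.5 × 10⁴ cells/mL in 96-well plates and left 24 h. Dosing solutions at 25, 50 and 100 µg/mL in PBS/0.2% DMSO were added in triplicate, followed by 72 h incubation. MTT (5 mg/mL) was added for 4 h, then acid-isopropanol overnight. A570/620 was read; viability was blank-corrected relative to untreated controls.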

SMILES strings stand for the structures.

For `CC(=O)O[C@H]1C(=O)[C@@]2(C)[C@H]([C@H](OC(=O)c3ccccc3)[C@]3(O)C[C@H](OC(=O)[C@H](O)[C@@H](NC(=O)c4ccccc4)c4ccccc4)C(C)=C1C3(C)C)[C@]1(OC(C)=O)CO[C@@H]1C[C@@H]2O` [PTX, paclitaxel], the viability at 25 µg/mL was 31.2%, the viability at 50 µg/mL amounted to 26.5% and the viability at 100 µg/mL was found to be 20.2%.
